Measured values reported in ChEMBL document CHEMBL1136094, “Novel, potent and selective cyclin D1/CDK4 inhibitors: indolo[6,7-a]pyrrolo[3,4-c]carbazoles” (Bioorg Med Chem Lett, 2003).

Legend:
[1] = biological target: Tyrosine-protein kinase Blk (Homo sapiens) (UniProt P51451); assay: Inhibition of B lymphoid tyrosine kinase at 500 nM; design: scale not given: the % may be the effect or the level left
Method in brief: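 Panel profiling of isolated kinases with inhibitor at 100 nM and 500 nM. […] Remaining kinase activity is expressed as % of control and is the mean of duplicate assays.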

[2] = biological target: Mitogen-activated protein kinase 12 (Homo sapiens) (UniProt P53778); assay: Inhibition of Stress activated protein kinase 3 at 500 nM; design: scale not given: the % may be the effect or the level left
Method in brief: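 Panel of 39 kinases, each tested at 100 and 500 nM inhibitor. […] Activity is expressed as % of control and is the mean of duplicate assays.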

Tyrosine-protein kinase Blk (Homo sapiens), sequence (P51451 2-505 limits assumed): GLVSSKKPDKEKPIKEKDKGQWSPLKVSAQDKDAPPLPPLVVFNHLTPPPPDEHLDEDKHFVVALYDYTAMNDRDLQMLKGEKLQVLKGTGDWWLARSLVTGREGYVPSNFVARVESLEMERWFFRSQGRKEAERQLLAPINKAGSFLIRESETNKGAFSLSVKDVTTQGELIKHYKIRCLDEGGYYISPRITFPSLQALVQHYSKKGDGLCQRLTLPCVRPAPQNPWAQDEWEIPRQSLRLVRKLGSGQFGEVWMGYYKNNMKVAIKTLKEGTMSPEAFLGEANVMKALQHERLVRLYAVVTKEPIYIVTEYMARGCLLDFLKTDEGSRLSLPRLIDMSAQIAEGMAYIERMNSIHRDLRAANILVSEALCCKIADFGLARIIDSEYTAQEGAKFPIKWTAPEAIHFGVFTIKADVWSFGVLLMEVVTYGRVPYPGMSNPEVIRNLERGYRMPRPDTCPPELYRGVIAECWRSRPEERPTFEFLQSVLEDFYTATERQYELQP
Mitogen-activated protein kinase 12 (Homo sapiens), sequence (P53778 whole entry): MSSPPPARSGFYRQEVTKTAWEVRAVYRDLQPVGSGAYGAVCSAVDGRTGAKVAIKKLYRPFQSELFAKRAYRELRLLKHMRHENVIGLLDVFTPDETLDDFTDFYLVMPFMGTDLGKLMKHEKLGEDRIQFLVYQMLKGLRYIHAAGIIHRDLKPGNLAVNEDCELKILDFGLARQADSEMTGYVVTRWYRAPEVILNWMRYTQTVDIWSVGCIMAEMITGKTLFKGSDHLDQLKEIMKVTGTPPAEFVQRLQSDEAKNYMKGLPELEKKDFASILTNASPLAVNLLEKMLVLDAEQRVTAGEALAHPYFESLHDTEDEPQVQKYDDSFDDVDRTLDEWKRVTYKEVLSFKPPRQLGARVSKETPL

Control [1]: 14%
Control [2]: 109%
SMILES: Cn1ccc2ccc3c4[nH]c5c(CCCN[C@H]6CC[C@H](O)CC6)cccc5c4c4c(c3c21)C(=O)NC4=O
